Measured values reported in PubChem BioAssay.
Records with an inconclusive call do not appear.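 The calls were made as follows, unless noted: active = viability at or below 27.92% in each of two runs, the all-compound median minus 4 SD; inconclusive = no clear call, values can overlap the other calls; inactive = the rest.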

Experiments:
[1] = OD615 S. cerevisiae growth inhibition, permissive medium, pilot counter-assay, permissive growth control for S. cerevisiae lifespan shortening project (AID 705;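 active = growth inhibition above 25% in both replicates, a cutoff set 3 SD above the mean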); conditions: OD615, 24 h, at 10 µM, active compounds read high
In short: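 System – S. cerevisiae with engineered DeaD lifespan system · Buffer or medium – SC raffinose/galactose permissive medium · Schedule – cells pre-grown 4 h, then 24 h compound exposure, 30 °C humidified · Technique – culture turbidity as optical density at 615 nm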

[2] = Restrictive medium S. cerevisiae growth inhibition, OD615, pilot screen of yeast lifespan reduction project, restrictive growth control (AID 706;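 active = growth inhibition above a set limit, 3 SD over mean compound inhibition, in both replicates, cut at about 43% in these data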;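 also: modified DeaD lifespan yeast strain shifted to restrictive glucose medium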); conditions: OD615, 48 h, at 10 µM, active compounds read high
In short: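 Material: engineered S. cerevisiae DeaD strain / Medium: glucose-based CSMM-D restrictive medium / Compound: single dose of 10 µM compound final, 0.25% DMSO / Timing: 4 h pre-incubation, 48 h exposure at 30 °C / Technique: OD615 absorbance reading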

[3] = viability gain of MRP-1-high H69AR cells under doxorubicin, pilot screen, MRP-1 activator project, CellTiter-Glo, duplicate (AID 807;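 active = viability increase at or above a cutoff of the median across tested compounds plus 3 SD, cut at about 8.5% in these data, passing the limit was not always enough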;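 also: compound pretreatment 18-22 h then 72 h combined with doxorubicin; 0% = doxorubicin alone and 100% = vehicle without doxorubicin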); conditions: H69AR viability with doxorubicin, CellTiter-Glo luminescence; at 10 µM; active compounds read high
[4] = growth suppression of beta-catenin knockout HCT116, pilot screen, human colon tumor cells (AID 823;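 active = cell viability at or below a set limit in both duplicate runs, the limit being the all-compound median minus 4 SD, cut at about 23% in these data, passing the limit was not always enough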;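 also: 0% = wells killed by 20 µM Hyamine and 100% = untreated DMSO cell wells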); conditions: CellTiter-Glo, 60 h, at 10 µM, active compounds read low
[5] = growth suppression of PTEN-deleted HCT116, pilot screen, cell-based, HCT116 clonal line, CellTiter-Glo (AID 824); conditions: 60 h, at 10 µM, active compounds read low;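 also: 0% = 20 µM Hyamine control and 100% = vehicle cell control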
[6] = inhibitors of the yeast RAM network, pilot screen, dse1pr::URA3 reporter, 5-FOA selection (AID 869;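 active = inhibition over a set limit, the all-compound mean plus 3 SD, in both replicate runs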;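 also: 0% = DMSO wells with no growth and 100% = 10 µM 1-NA-PP1 with full growth; RAM network block rescues cells from 5-FOA so hits raise OD615 growth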); conditions: S. cerevisiae dse1pr::URA3 5-FOA growth, OD615, 2 d; at 10 µM; active compounds read high; strain carries analog-sensitive mutant Cbk1 kinase
[7] = RAM signaling pathway blockade in yeast – S. cerevisiae, Pdr1DBD-CYC8 efflux-inhibited sensitized strain, primary screen (AID 1298;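 active = RAM network inhibition above 8.4% in each of two replicates, 3 SD over the compound average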;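 also: 0% = DMSO untreated cells without growth and 100% = 10 µM 1-NA-PP1 full growth; higher means more yeast growth rescued from 5-FOA killing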); conditions: S. cerevisiae cbk1-as DSE1-URA3 strain, 5-FOA growth OD615, 2 d; at 50 µM; active compounds read high

CC(=O)Nc1ccccc1NC(=O)C(F)(F)F
inactive: growth inhibition [1] -14.2% | growth inhibition [2] -5% | viability increase [3] -1.16% | viability [4] 101% | viability [5] 108% | inhibition [6] 1.51% | RAM network inhibition [7] 0.88%

COc1ccc(NC(=O)N(CCCN2CCOCC2)Cc2cccnc2)c(OC)c1
inactive: growth inhibition [1] -7.71% | growth inhibition [2] -3.92% | viability increase [3] -1.79% | viability [4] 100% | viability [5] 103% | inhibition [6] 1.03% | RAM network inhibition [7] 1.81%

CC(C)OC(=O)C1C2C=CC3(CN(C(C)c4ccc(Br)cc4)C(=O)C13)O2 (stereo not given)
inactive: growth inhibition [1] -19.3% | growth inhibition [2] -19.3% | viability increase [3] -2.07% | viability [4] 96.8% | viability [5] 94.1% | inhibition [6] 0.395% | RAM network inhibition [7] 6.84%

Cc1nc2sc(C(c3cccs3)N3CCN(c4cccc(Cl)c4)CC3)c(O)n2n1 (stereo not given)
inactive: growth inhibition [1] -5.61% | growth inhibition [2] 2.47% | viability increase [3] 2.07% | viability [4] 93.7% | viability [5] 83.5% | inhibition [6] 2.32% | RAM network inhibition [7] 5.45%

COc1ccc(N(CC(=O)NC2CCCCC2)S(=O)(=O)c2cccnc2)cc1
inactive: growth inhibition [1] -2.11% | growth inhibition [2] 3.61% | viability increase [3] -1.68% | viability [4] 99.6% | viability [5] 105% | inhibition [6] 1.57% | RAM network inhibition [7] 2.86%

Cc1ccc(CNC(=O)C2CCCN(c3nc4ccccc4o3)C2)cc1 (stereo not given)
inactive: growth inhibition [1] -20.4% | growth inhibition [2] -13.5% | viability increase [3] 1.29% | viability [4] 101% | viability [5] 98.9% | inhibition [6] 0.85% | RAM network inhibition [7] 5.43%

Cc1ccc(-c2nc(CS(=O)CC(=O)NCCC(C)C)c(C)o2)cc1 (stereo not given)
inactive: growth inhibition [1] -6.7% | growth inhibition [2] -1.91% | viability increase [3] -0.71% | viability [4] 92.2% | viability [5] 95.8% | inhibition [6] 1.14% | RAM network inhibition [7] 3.42%

CCSCCOC(=O)C1=C(C)NC(=O)NC1c1ccc2c(c1)OCO2 (stereo not given)
inactive: growth inhibition [1] 3.31% | growth inhibition [2] 3.72% | viability increase [3] -1.35% | viability [4] 94.3% | viability [5] 94.5% | inhibition [6] 2.05% | RAM network inhibition [7] 0.41%

CCc1cc(C(=O)Cc2ccc(F)cc2)c(O)cc1O
inactive: growth inhibition [1] -1.34% | growth inhibition [2] -3.73% | viability increase [3] -3.8% | viability [4] 98.8% | viability [5] 86.5% | inhibition [6] 0.665% | RAM network inhibition [7] -2.4%

CC(=O)c1ccc(NC(=O)CN2C(=O)COc3ccc(Cl)cc32)cc1
inactive: growth inhibition [1] -16.9% | growth inhibition [2] -13.2% | viability increase [3] -2.36% | viability [4] 84% | viability [5] 79.2% | inhibition [6] 2.46% | RAM network inhibition [7] 5.11%

Cc1ccccc1CN1CCN(CC(=O)NCc2ccccn2)C1=O
inactive: growth inhibition [1] 4.21% | growth inhibition [2] 10.8% | viability increase [3] 1.17% | viability [4] 106% | viability [5] 108% | inhibition [6] -0.32% | RAM network inhibition [7] 1.55%

CCOC(=O)c1nnn(-c2nonc2N)c1-c1ccccc1
inactive: growth inhibition [1] -8.1% | growth inhibition [2] 7.27% | viability increase [3] -0.46% | viability [4] 98.7% | viability [5] 103% | inhibition [6] 2.83% | RAM network inhibition [7] 5.09%

COCCNC(=O)Cn1cnc2c1c(=O)n(C)c(=O)n2C
inactive: growth inhibition [1] -16.3% | growth inhibition [2] -12.6% | viability increase [3] -0.95% | viability [4] 97.6% | viability [5] 98.3% | inhibition [6] 1.23% | RAM network inhibition [7] 3.4%

CCOC(=O)C(C)Sc1nc2c(c(=O)[nH]c(=O)n2C)n1Cc1ccc(Cl)cc1 (stereo not given)
inactive: growth inhibition [1] -3.52% | growth inhibition [2] 1.73% | viability increase [3] -4.04% | viability [4] 92.6% | viability [5] 91.6% | inhibition [6] -0.265% | RAM network inhibition [7] 2.79%

COc1ccc(S(=O)(=O)N(CC(=O)Nc2ccc3c(c2)OCO3)c2ccccc2OC)cc1
inactive: growth inhibition [1] -20.4% | growth inhibition [2] -13.9% | viability increase [3] -5.32% | viability [4] 69% | viability [5] 79.8% | inhibition [6] 2.13% | RAM network inhibition [7] 6.05%

O=C1CC(N2CCN(C/C=C/c3ccccc3)CC2)C(=O)N1CCc1ccccc1 (stereo not given)
inactive: growth inhibition [1] -12.7% | growth inhibition [2] -9.45% | viability increase [3] -0.11% | viability [4] 72.8% | viability [5] 77.6% | inhibition [6] 1.02% | RAM network inhibition [7] 7.71%

O=C1c2ccccc2NC(c2ccccc2)N1c1ccc(O)cc1 (stereo not given)
inactive: growth inhibition [1] -0.23% | growth inhibition [2] 1.65% | viability increase [3] -3.15% | viability [4] 87.1% | viability [5] 90.8% | inhibition [6] 1.19% | RAM network inhibition [7] 1.89%

O=C(NCCCN1CCc2ccccc2C1)C1CCN(c2nnc(-n3cccc3)s2)CC1
inactive: growth inhibition [1] 2.54% | growth inhibition [2] -1.29% | viability increase [3] -3.55% | viability [4] 82.2% | viability [5] 79.4% | inhibition [6] 2.08% | RAM network inhibition [7] 5.45%

COc1cccc(C(=O)Nc2ccc3nc(N4CCOCC4)cc(C)c3c2)c1
inactive: growth inhibition [1] -7.63% | growth inhibition [2] 0.38% | viability increase [3] -6.58% | viability [4] 95.7% | viability [5] 85.9% | inhibition [6] 0.845% | RAM network inhibition [7] 2.45%

Cn1c(SCC(=O)Nc2cccc(F)c2)nnc1-c1cccnc1
inactive: growth inhibition [1] -4.63% | growth inhibition [2] -4.04% | viability increase [3] 0.87% | viability [4] 105% | viability [5] 104% | inhibition [6] 0.035% | RAM network inhibition [7] 3.15%

C=C(C)Cn1c(CNC(C)=O)nc2ccccc21
inactive: growth inhibition [1] -12.2% | growth inhibition [2] -25.6% | viability increase [3] -0.52% | viability [4] 108% | viability [5] 94.3% | inhibition [6] 0.645% | RAM network inhibition [7] 3.9%

CCC(C)(c1ccc(C(=O)OC)s1)c1ccc(C(=O)OC)s1
inactive: growth inhibition [1] -5.53% | growth inhibition [2] -2.49% | viability increase [3] 1.15% | viability [4] 73.3% | viability [5] 76.8% | inhibition [6] 0.63% | RAM network inhibition [7] 1.02%

CCOC(=O)c1cnc2ccc(C(=O)OC)cc2c1NCCN1CCOCC1
inactive: growth inhibition [1] -6.57% | growth inhibition [2] -2.95% | viability increase [3] -4.73% | viability [4] 86.6% | viability [5] 92.1% | inhibition [6] 2.41% | RAM network inhibition [7] 2.6%

O=C(NCc1ccc2c(c1)OCO2)C1CCC(CNc2c(N3CCCC3)c(=O)c2=O)CC1 (stereo not given)
inactive: growth inhibition [1] -5.55% | growth inhibition [2] -7.12% | viability increase [3] -1.29% | viability [4] 104% | viability [5] 102% | inhibition [6] 3.97% | RAM network inhibition [7] 1.53%

CN1C(=O)C(O)(CC(=O)c2cccnc2)c2ccccc21 (stereo not given)
inactive: growth inhibition [1] -7.06% | growth inhibition [2] -7.81% | viability increase [3] -4.86% | viability [4] 83% | viability [5] 85% | inhibition [6] 2.05% | RAM network inhibition [7] 1.88%

Cc1ccc2c(c1)C(c1ccc(F)cc1)N(C(=O)C1CC1)CC(=O)N2 (stereo not given)
inactive: growth inhibition [1] -3.41% | growth inhibition [2] -4.04% | viability increase [3] -1.19% | viability [4] 83% | viability [5] 75.2% | inhibition [6] -0.015% | RAM network inhibition [7] 1.7%

CCOC(=O)N1CCC(NC(=O)CN2C(=O)CSc3ncccc32)CC1
inactive: growth inhibition [1] 0.38% | growth inhibition [2] -5.29% | viability increase [3] -0.23% | viability [4] 104% | viability [5] 99% | inhibition [6] 2.81% | RAM network inhibition [7] 1.48%

CSC1=NCCN1C(=O)C(C)(C)Oc1ccc(Cl)cc1
inactive: growth inhibition [1] 7.64% | growth inhibition [2] 4.49% | viability increase [3] -4.07% | viability [4] 91.2% | viability [5] 84.7% | inhibition [6] 0.3% | RAM network inhibition [7] -0.37%

O=C(c1cncc(Br)c1)N1CCN(c2ccc(N3CCOCC3)nn2)CC1
inactive: growth inhibition [1] -0.43% | growth inhibition [2] 8.3% | viability increase [3] -2.32% | viability [4] 98.1% | viability [5] 98.5% | inhibition [6] 0.48% | RAM network inhibition [7] 4.09%

CC(C)NS(=O)(=O)c1ccc(NC(=O)c2cccnc2)cc1
inactive: growth inhibition [1] -12.7% | growth inhibition [2] -17.3% | viability increase [3] -0.51% | viability [4] 112% | viability [5] 97.1% | inhibition [6] 1.95% | RAM network inhibition [7] 1.31%

COCCN1C=C(C(=O)OC)C(c2cc(Br)c(OC)c(OC)c2)C(C(=O)OC)=C1
inactive: growth inhibition [1] 1.89% | growth inhibition [2] -0.035% | viability increase [3] -2.7% | viability [4] 80.8% | viability [5] 71.9% | inhibition [6] 2.16% | RAM network inhibition [7] 8.73%

Cc1ccc2c(c1)N(CCCC(=O)NCc1cccnc1)C(=O)CO2
inactive: growth inhibition [1] -13.3% | growth inhibition [2] -16.3% | viability increase [3] 0.96% | viability [4] 95.6% | viability [5] 99.1% | inhibition [6] -0.1% | RAM network inhibition [7] 0.98%

CCC(=O)Nc1cccc(NC(=O)c2cc3ccccc3o2)c1
inactive: growth inhibition [1] -10.9% | growth inhibition [2] -9.17% | viability increase [3] -1.82% | viability [4] 93.8% | viability [5] 90.2% | inhibition [6] 1.2% | RAM network inhibition [7] 5.21%

CCOc1ccc2[nH]c(C)c(CN3CCOCC3)c(=O)c2c1
inactive: growth inhibition [1] 0.82% | growth inhibition [2] -5.17% | viability increase [3] -1.13% | viability [4] 96.5% | viability [5] 99% | inhibition [6] 1.96% | RAM network inhibition [7] 2.56%

Cn1c(=O)oc2cc(S(=O)(=O)N3CCC(C(=O)NCc4cccs4)CC3)ccc21
inactive: growth inhibition [1] -3.54% | growth inhibition [2] 4.04% | viability increase [3] -0.3% | viability [4] 95.1% | viability [5] 90.2% | inhibition [6] 0.335% | RAM network inhibition [7] 1.5%
